Assay results as given in ChEMBL document CHEMBL3526053, “Species-dependent uptake of glycylsarcosine but not oseltamivir in Pichia pastoris expressing the rat, mouse, and human intestinal peptide transporter PEPT1” (Drug Metab Dispos, 2012).

What was measured:
Format in all cases: ADME
[1] = biological target: T1, Solute carrier family 15 member 1 (Mus musculus, UniProt Q9JIP7); experiment: Drug uptake in Pichia pastoris GS115 expressing mouse recombinant PEPT1 at 5 uM after 30s by dual-channel liquid scintillation counting analysis in presence of acyclovir relative to control; conditions: 0.5 min
T1 sequence (Q9JIP7 whole entry): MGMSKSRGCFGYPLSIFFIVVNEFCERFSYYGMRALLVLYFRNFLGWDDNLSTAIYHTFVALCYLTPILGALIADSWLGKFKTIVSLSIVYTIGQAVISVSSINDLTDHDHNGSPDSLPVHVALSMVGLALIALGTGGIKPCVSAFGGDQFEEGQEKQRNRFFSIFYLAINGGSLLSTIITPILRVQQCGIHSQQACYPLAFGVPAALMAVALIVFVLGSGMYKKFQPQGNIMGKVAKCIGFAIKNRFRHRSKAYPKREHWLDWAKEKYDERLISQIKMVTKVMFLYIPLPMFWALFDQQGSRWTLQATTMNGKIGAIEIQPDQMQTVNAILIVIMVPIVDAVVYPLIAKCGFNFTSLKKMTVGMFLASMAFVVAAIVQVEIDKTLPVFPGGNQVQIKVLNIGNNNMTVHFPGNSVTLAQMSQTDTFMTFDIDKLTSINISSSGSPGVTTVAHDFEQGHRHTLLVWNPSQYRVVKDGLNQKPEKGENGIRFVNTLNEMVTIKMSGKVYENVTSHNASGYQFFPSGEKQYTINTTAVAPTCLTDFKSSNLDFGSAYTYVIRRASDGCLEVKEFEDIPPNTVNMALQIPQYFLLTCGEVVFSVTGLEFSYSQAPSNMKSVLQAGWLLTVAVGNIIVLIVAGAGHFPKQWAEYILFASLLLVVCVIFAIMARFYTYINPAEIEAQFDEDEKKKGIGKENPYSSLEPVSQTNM
Method in brief: (§1)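 [3H]GlySar 5.0 µM final, 30-s uptake at 24°C in 100 mM potassium phosphate pH 6.5, with or without a potential inhibitor at 10 mM. Cells are methanol-induced transformants. Values are vector-subtracted and expressed as percent of buffer control. Mean ± SE (n=3). ANOVA with Dunnett's test.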

[2] = biological target: T2, Solute carrier family 15 member 1 (Rattus norvegicus, UniProt P51574); experiment: Drug uptake in Pichia pastoris GS115 expressing rat recombinant PEPT1 at 5 uM after 30s by dual-channel liquid scintillation counting analysis in presence of L-histidine relative to control; conditions: in vivo, 0.5 min; method in brief: as §1
T2 sequence (P51574 whole entry): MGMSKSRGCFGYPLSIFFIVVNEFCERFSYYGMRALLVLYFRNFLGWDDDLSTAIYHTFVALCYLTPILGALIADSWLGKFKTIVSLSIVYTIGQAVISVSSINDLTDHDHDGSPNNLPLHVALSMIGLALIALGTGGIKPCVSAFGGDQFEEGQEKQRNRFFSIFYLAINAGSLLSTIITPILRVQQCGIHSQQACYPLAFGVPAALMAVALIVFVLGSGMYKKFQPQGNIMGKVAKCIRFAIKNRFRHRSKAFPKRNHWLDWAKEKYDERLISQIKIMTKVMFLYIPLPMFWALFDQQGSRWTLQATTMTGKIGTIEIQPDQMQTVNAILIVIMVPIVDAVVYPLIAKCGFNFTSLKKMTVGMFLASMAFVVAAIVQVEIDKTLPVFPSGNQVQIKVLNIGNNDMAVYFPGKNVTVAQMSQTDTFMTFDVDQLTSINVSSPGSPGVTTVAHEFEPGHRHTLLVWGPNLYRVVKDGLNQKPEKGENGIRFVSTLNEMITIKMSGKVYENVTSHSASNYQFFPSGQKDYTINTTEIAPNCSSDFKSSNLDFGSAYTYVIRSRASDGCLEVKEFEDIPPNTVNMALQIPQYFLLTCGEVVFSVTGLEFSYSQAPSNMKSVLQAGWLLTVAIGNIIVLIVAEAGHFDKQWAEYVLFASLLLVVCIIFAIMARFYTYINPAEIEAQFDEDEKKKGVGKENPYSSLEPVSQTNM

[3] = biological target: T2, Solute carrier family 15 member 1; experiment: Drug uptake in Pichia pastoris GS115 expressing rat recombinant PEPT1 at 5 uM after 30s by dual-channel liquid scintillation counting analysis in presence of cephradine relative to control; conditions: 0.5 min
Method in brief: (§2)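 Rat PEPT1 (pPIC3.5K-rPept1) in GS115 His+Mut+ transformant, methanol-induced 20-24 hr in BMMY at 30°C, washed into 100 mM potassium phosphate pH 6.5. [3H]GlySar final 5.0 µM with inhibitor at 10 mM, 30 sec at 24°C. Counts taken by liquid scintillation after 24 hr standing. Values are vector-subtracted and given as % of buffer control. Mean ± SE, n=3.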

[4] = biological target: T2, Solute carrier family 15 member 1; experiment: Drug uptake in Pichia pastoris GS115 expressing rat recombinant PEPT1 at 5 uM after 30s by dual-channel liquid scintillation counting analysis in presence of glycine relative to control; conditions: 0.5 min; method in brief: as §2
[5] = biological target: T2, Solute carrier family 15 member 1; experiment: Drug uptake in Pichia pastoris GS115 expressing rat recombinant PEPT1 at 5 uM after 30s by dual-channel liquid scintillation counting analysis relative to control; conditions: 0.5 min
Method in brief: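 Rat PEPT1 and vector-only (pPIC3.5K) GS115 yeast, methanol-induced 20-24 hr. Cells were washed and concentrated tenfold in 100 mM phosphate buffer pH 6.5. [3H]GlySar or [14C]oseltamivir final 5.0 µM, 24°C, 30 sec and 5 min. Nonspecific binding was measured at 0°C and zero time. Uptake is given as pmol/OD600 by scintillation counting. Mean ± SE, n=6.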

Drug uptake [1]: 99.8% | Drug uptake [2]: 113% | Drug uptake [3]: 23.4% | Drug uptake [4]: 91.5% | Drug uptake [5]: 100%
SMILES: [3H]C(C(=O)O)N(C)C(=O)CN (stereo not given)
